# An excerpt weighted towards active compounds, which were near 3.9% of everything screened.
# STAT1 act: activators of IFN-gamma induced STAT1 signaling | NIH 3T3 STAT1-luciferase reporter, luminescence; 100% = IFN-gamma alone, no compound | activation (% of control), % at 5.5 µM | hit rate 2.6% among 200,000 | AID 932;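 active means activation above the screen-wide mean activation plus 3 SD, cut at about 130% in these data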;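 further: raw ratio to IFN-gamma control signal so 100% means no change and 0% no light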
# STAT1 inh: inhibitors of IFN-gamma induced STAT1 signaling; AID 920; inhibition, % at 5.5 µM; NIH 3T3 STAT1-luciferase reporter, luminescence; hit rate 0.35% among 200,000;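 active means inhibition above a set limit, the mean inhibition across all tested compounds plus 3 SD, cut at about 34% in these data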;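 further: 0% = IFN-gamma with DMSO and 100% = IFN-gamma with 300 µM nifuroxazide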
# Pf gamet viab: P. falciparum stage V gametocyte viability inhibition | P. falciparum stage V gametocytes, ATP luminescence, 24 h | AID 743093 | inhibition, % at 10.9 µM | hit rate 0.065% among 150,000;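 active means inhibition above the mean plus 3 SD of compounds within the control limits, set per campaign, cut at about 38% in these data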;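 further: 0% = DMSO wells and 100% = medium only without gametocytes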
# NF-kB neuron act: raises NF-kB expression in human neuronal cells | NF-kB reporter expression; stronger effect = higher value | fold change at 12.5 µM | hit rate 1.6% among 190,000 | AID 1239; in the data active means fold change above about 3.3
# APP 5'UTR act: activates APP 5'UTR luciferase reporter; SH-SY5Y APP 5'UTR luciferase reporter, luminescence; zero percent = DMSO vehicle wells; activation, % at 2 µM; hit rate 1% among 190,000; AID 1276;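 active means activation above a set limit, based on mean plus 3 SD of controls, cut at about 140% in these data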
# STAT3 act: STAT3 signaling activation; hit rate 0.91% among 190,000; activation (% of control), % at 5.6 µM; U3A cells, IL-6 STAT3-luciferase reporter, luminescence; 100% = signal with IL-6 EC80 alone;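 active means activation above the screen-wide mean of compound activation plus 3 SD, cut at about 130% in these data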;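 further: 0% = background luminescence of wells with medium and substrate only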
#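 system = STAT3-luciferase reporter U3A cells | reagent = IL-6 stimulus at 33 ng/mL final | timing = 1 h compound pre-exposure, 6 h IL-6 stimulation, 37 °C | measured by = luminescence | evaluation = % activation versus median of IL-6-stimulated wells | control set = IL-6-only wells as 100% reference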
# * marks the source's active call; other numbers are inactive results; . = no result given.
SMILES,STAT1 act,STAT1 inh,Pf gamet viab,NF-kB neuron act,APP 5'UTR act,STAT3 act
Cc1ccc(NC(=S)N2CCCC(c3nc4ccccc4[nH]3)C2)cc1 (stereo not given),94.1,5.5,2.1,0.55,0.3,109.8
COc1ccc(NC(=O)c2cc3ccccc3o2)cc1OC,.,.,-8.8,.,.,.
C=CCc1cccc(C=Nc2cccn3cc(-c4ccccc4)nc23)c1O,131.5*,-35.1,11.2,1.35,52.9,102.5
CC1CCCN(C(=S)Nc2ccc(Nc3ccccc3)cc2)C1 (stereo not given),135.8*,-41.5,-8.8,1.94,79.6,97.8
c1ccc(-c2nc(-c3ccccn3)no2)cc1,46.9,62.2*,.,1.8,63.7,20.1
Clc1ccccc1-c1nnc(-c2ccc3c(c2)OCO3)o1,111.4,-13.6,-20.1,7.4*,124.6,65.7
CCN(CC)S(=O)(=O)c1cc(C(=O)Nc2ccc(Cl)cn2)ccc1C,135.3*,-37.0,-26.3,2.75,183.4*,108.9
Cc1ccc2nc(NC(=O)c3ccc(N4C(=O)CCC4=O)cc3)sc2c1,114.3,-17.0,-7.2,1.24,7.6,104.1
COc1ccc(C(=O)Nc2ccc(/C(C)=N/NC(=O)c3ccccc3O)cc2)cc1OC,129.3*,-32.4,13.8,0.77,13.1,102.9
COc1cc(CCCN2CCNC[C@H]2Cc2cccc3ccccc23)cc(OC)c1OC,.,.,-26.7,.,.,.
CCOC(=O)C1(Cc2ccccc2Cl)CCN(C(=O)c2cnccn2)CC1,149.4*,-56.7,10.3,2.72,41.8,110.2
O=C(c1ccccc1)c1cccc(NC(=O)c2ccco2)c1,129.4*,-32.0,.,1.86,39.3,101.0
OC(COc1ccccc1)CSc1ncn[nH]1 (stereo not given),107.4,-8.0,.,1.03,19.4,105.0
NC(=O)C1CCN(CC(=O)NC(=O)NC2CCCC2)CC1,105.5,-6.0,.,1.09,20.3,99.8
Cc1snc2sc(C(=O)c3ccc(Br)cc3)c(N)c12,134.8*,-37.7,9.3,1.3,2.5,98.9
O=c1c(Cc2ccccc2)c(O)ccn1Cc1ccc2c(c1)OCO2,98.3,-1.0,4.9,1.25,-4.3,93.7
Cc1ccsc1C1NC(=O)c2c(sc3c2CCCC3)N1 (stereo not given),133.2*,-34.8,.,1.8,82.5,107.6
CCOC(=O)c1sc(-c2ccccc2)cc1N,132.1*,-47.1,-5.1,2.45,85.7,105.0
CCNC(=S)N/N=C/c1ccc(C(=O)O)cc1,115.4,-15.7,.,0.96,0.3,107.0
O=C(/C=C/Nc1ccc([N+](=O)[O-])cc1)c1ccc(Br)cc1,106.2,-6.9,0.7,1.54,37.4,92.7
CCOC(=O)c1nc(NCCc2ccccc2)sc1C,132.1*,-34.3,.,2.39,14.8,98.5
O=C(CCc1ccccc1)Nc1ccc(Cl)cn1,130.1*,-32.6,.,1.85,-75.3,100.7
Cc1ccc(Nc2nc(N)nc(CC#N)n2)cc1,136.9*,-40.0,.,1.48,42.9,105.8
COc1ccc(-c2[nH]ncc2-c2csc(C)n2)c(O)c1,97.7,2.5,38.6*,1.15,-0.9,90.9
CCOc1ncccc1C(=O)N1CCN(c2cccc(C)c2C)CC1,96.9,1.3,0.6,3.9*,-95.1,120.4
SMILES,STAT1 act,STAT1 inh,Pf gamet viab,NF-kB neuron act,APP 5'UTR act,STAT3 act
COc1ccccc1/C=C1\SC(=S)N(CC(=O)Nc2nnc(C)s2)C1=O,103.7,-7.5,.,1.12,7.2,111.2
COc1ccc(-c2c(C)nn(-c3ccccc3)c2N)cc1,122.9,-20.3,.,2.31,7.5,109.8
Clc1nnc(NN=C2CCCC2)c2ccccc12,107.5,-8.2,-20.3,1.07,25.3,125.9
COc1ccccc1NC(=O)c1cc2ccccc2o1,153.6*,-58.1,.,2.44,45.8,165.0*
CCCOc1ccc(CCCN=C(N)N)cc1Cl,.,.,-7.7,.,.,.
Cc1cccc(NC(=O)Nc2ccc(C)c(C)c2)n1,129.2*,-31.5,.,2.1,1.8,134.9*
CCn1cnc2cc(NCc3nc4ccccc4n3Cc3ccccc3)ccc21,147.8*,-47.0,-1.9,0.55,167.9*,107.5
CCC(CC)c1nnc(NC(=O)C2COc3ccccc3O2)s1 (stereo not given),136.9*,-41.5,-40.4,1.99,121.3,98.7
COCCn1c(N/N=C(C)/C=C/c2ccccc2)nc2c1c(=O)[nH]c(=O)n2C,96.5,2.8,.,0.94,7.8,107.9
c1csc(CSc2nc3ccccc3s2)c1,145.0*,-47.3,.,2.81,54.9,107.4
CCN1CCN(c2ccc(NC(=O)c3ccc([N+](=O)[O-])o3)cc2Cl)CC1,148.4*,-55.8,5.2,2.26,-93.6,97.8
COC(=O)c1ccc(-n2c(C)cc(C(=O)CSc3ccc(NC(C)=O)cc3)c2C)cc1,100.7,-0.7,0.6,0.92,-4.8,104.3
CCn1cnc2cc(NCc3cccs3)ccc21,123.9,-30.1,-18.6,1.73,37.5,105.4
O=[N+]([O-])c1cccc2ccc(/C=C/c3ccc(F)cc3)nc12,133.3*,-37.3,.,1.74,39.2,134.7*
Cc1cccc2nc3c(nc12)-c1ccccc1C3=O,.,.,15.3,.,.,.
NNC(=O)c1cc2c(ccc3ccccc32)o1,102.7,-5.1,.,1.2,3.1,89.6
Clc1ccccc1CSc1cc2c(nn1)-c1ccccc1CC2,128.2,-30.8,-14.6,3.74*,57.6,112.4
O=C(O)c1cccc(N/N=C/c2cc(Br)cc(Br)c2O)c1,130.8*,-34.5,3.2,1.8,130.3,129.5
Clc1ccc(OCc2cnc(Cl)s2)cc1,109.5,-10.6,.,1.21,6.7,97.2
O=C(N/N=C/c1ccc(Cl)cc1Cl)c1n[nH]c2c1CCCC2,120.0,-22.4,.,1.15,-10.2,104.8
COc1ccc(N=CC2=C(O)c3ccccc3C2=O)c(OC)c1,32.9,73.6*,5.8,1,176.5*,15.4
C/C(=N\Nc1nccnc1Cl)c1ccc(F)cc1,134.1*,-39.1,.,0.87,92.6,96.1
COc1ccccc1-c1nc(-c2ccccc2)[nH]c(=O)c1C#N,103.4,-4.9,9.5,1.17,-25.8,98.7
Cc1oc2c(Cl)c(Cl)c(O)c(CN(C)C)c2c1C(=O)c1ccc(Cl)cc1,.,.,4.7,.,.,.
O=C(NC(=S)Nc1cc(-c2nc3ccccc3[nH]2)ccc1Cl)c1ccc2c(c1)OCO2,144.3*,-48.9,.,2.22,-6.8,112.9
SMILES,STAT1 act,STAT1 inh,Pf gamet viab,NF-kB neuron act,APP 5'UTR act,STAT3 act
Cc1ccc(C(=O)C2CCN(CC(=O)N3CCN(c4ccc(F)cc4)CC3)CC2)cc1,99.2,-0.7,-14.8,0.75,7.3,99.6
Cc1ccc(-c2noc(-c3ccccc3C(=O)N3CCCC3)n2)cc1,121.3,-23.5,20.5,0.89,17.1,128.0
CC1CCCN(C(=S)Nc2ccc(F)cc2)C1 (stereo not given),99.5,-1.6,-3.1,1.22,13.1,104.8
O=C(NN=C1C2CC3CC1CC(Cl)(C3)C2)c1ccccn1,121.0,-23.8,-18.1,1.63,159.4*,106.6
COc1ccc(N2C(=O)CCC2=O)c(OC)c1,140.4*,-45.3,4.0,1.07,-7.8,98.9
OCC1CCCN(C(=S)Nc2ccc(Oc3ccccc3)cc2)C1 (stereo not given),147.0*,-54.0,0.2,2.36,68.6,109.2

# Assay outcomes deposited in PubChem BioAssay by several laboratories.
